The text below walks through data of ChEMBL document CHEMBL1158117, “Decaspirones A-E, bioactive spirodioxynaphthalenes from the freshwater aquatic fungus Decaisnella thyridioides” (2006).

Holding throughout (format): functional
The subject of experiment [1] is Fusarium verticillioides. As to the kind of experiment: Antifungal activity against Fusarium verticillioides NRRL 25457 after 48 hrs. The conditions noted are these: NRRL 25457, 48 h. An outline of the steps: (§1)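 Broth microdilution in 96-well plates at 1, 3, 5, 10 and 25 µg/mL, with eight replicate wells per level. Compound in MeOH was dried in the well, redissolved in 10 µL MeOH, then 200 µL potato dextrose broth with about 8000 conidia was added (about 4 × 10^4/mL). For A. flavus, conidia came from 14-day PDA cultures at 25 °C and were filtered through cheesecloth. Plates were incubated 48 h at 25 °C and read on a plate reader every 8-16 h against MeOH-only controls. MIC is the lowest level with no growth. Nystatin was the positive control. F. verticillioides was run analogously.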

The test system of another experiment is Staphylococcus aureus. As to the kind of experiment: Antibacterial activity against Staphylococcus aureus ATCC 29213 at 100 ug/disk. The conditions noted are these: for zone of inhibition at 100 µg/disc: read-out: IZ.
The subject of another experiment is Candida albicans. As to the kind of experiment: Antimicrobial activity against Candida albicans ATCC 14053 at 100 ug/disk. The conditions noted are these: for zone of inhibition at 100 µg/disc: read-out: IZ.
The subject of experiment [2] is Fusarium verticillioides. As to the kind of experiment: Antifungal activity against Fusarium verticillioides NRRL 25457 at 200 ug/disk. The conditions noted are these: read-out: IZ. An outline of the steps:
(§2)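 Agar disk diffusion at 200 µg/disk against each fungal strain, scored as the inhibition zone diameter in mm.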

The test system of a further experiment is Bacillus subtilis. As to the kind of experiment: Antibacterial activity against Bacillus subtilis ATCC 6051 at 50 ug/disk. The conditions noted are these: read-out: IZ. An outline of the steps: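 Standard paper-disk agar diffusion test at 50 µg per disk; activity read as the diameter of the inhibition zone in mm.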
The test system of experiment [3] is Aspergillus flavus. As to the kind of experiment: Antifungal activity against Aspergillus flavus NRRL 6541 after 48 hrs. Conditions: NRRL 6541, 48 h. An outline of the steps:
as §1

The subject of experiment [4] is Aspergillus flavus. As to the kind of experiment: Antifungal activity against Aspergillus flavus NRRL 6541 at 200 ug/disk. The conditions noted are these: read-out: IZ. An outline of the steps:
as §2

Experiment [5] has as its system Aspergillus flavus. As to the kind of experiment: Antifungal activity against Aspergillus flavus NRRL 6541 at >25 ug/mL after 48 hrs relative to control. Conditions: in the assay text read “25 ug/mL” for “>25 ug/mL”. An outline of the steps: as §1

Values after ≈ are worked out from the molar mass of the structure shown. Active and inactive are the calls of the source. The rule behind the calls is not given here.

What is called MIC is the lowest concentration found to suppress growth. `O=C1C=CC2(Oc3cccc4cccc(c34)O2)[C@H]2[C@H]1[C@@H](O)C=C[C@H]2O` [DECASPIRONE A]: the figures for the MIC against Fusarium verticillioides [1] and in the experiment with Aspergillus flavus [3] were 5 µg/mL (≈ 14.9 µM) and 10 µg/mL (≈ 29.7 µM), respectively. In addition, the results for the zone of inhibition at 100 µg/disc in the experiment with Staphylococcus aureus and with Candida albicans were 41 mm and 30 mm, respectively. Further, the zone of inhibition at 200 µg/disc in the experiment on Fusarium verticillioides [2] and in the experiment with Aspergillus flavus [4] was 20 mm each time. The zone of inhibition at 50 µg/disc in the experiment with Bacillus subtilis was 39 mm.

Turning to `CC(=O)O[C@H]1C=C[C@@H](O)[C@@H]2[C@@H]1[C@@H](O)C=CC21Oc2cccc3cccc(c23)O1` [DECASPIRONE B], the result with Staphylococcus aureus and with Candida albicans was inactive. Also, the zone of inhibition at 50 µg/disc with Bacillus subtilis was found to be 19 mm.

In the case of `O=C1C=CC2(Oc3cccc4cccc(c34)O2)[C@H]2[C@H]1[C@@H](O)CC[C@H]2O` [DECASPIRONE C], the MIC is 25 µg/mL (≈ 73.9 µM) with Fusarium verticillioides [1] and over 25 µg/mL against Aspergillus flavus [3]. Further, in the experiment on Staphylococcus aureus, the zone of inhibition at 100 µg/disc stood at 28 mm. Besides, the outcome with Candida albicans was inactive. Also, the zone of inhibition at 200 µg/disc was 26 mm in the experiment with Fusarium verticillioides [2] and 15 mm in the experiment on Aspergillus flavus [4]. The zone of inhibition at 50 µg/disc in the experiment with Bacillus subtilis was determined as 34 mm. Further, the Activity in the experiment on Aspergillus flavus [5] worked out at 27%.

Take `CC(=O)O[C@@H]1C=C[C@H](O)[C@H]2C(=O)C=CC3(Oc4cccc5cccc(c45)O3)[C@@H]21` [DECASPIRONE D]: the figures for the zone of inhibition at 100 µg/disc with Staphylococcus aureus and with Candida albicans were 30 mm and 13 mm, respectively. For the same compound, in the experiment with Bacillus subtilis, the zone of inhibition at 50 µg/disc is 30 mm.

`CC(=O)O[C@H]1C=C[C@@H](O)[C@@H]2[C@@H]1C(=O)C=CC21Oc2cccc3cccc(c23)O1` [DECASPIRONE E]: in the experiment on Staphylococcus aureus, the outcome was inactive. Moreover, in the experiment with Candida albicans, the zone of inhibition at 100 µg/disc was 17 mm. In addition, in the experiment with Bacillus subtilis, the zone of inhibition at 50 µg/disc was 30 mm.
